Active and inactive are the calls of the source. No cut-off for these calls is given here.
Key:
HCT-116 [1] = assay: Cytotoxicity against human HCT116 cells assessed as change in cell viability at 10 uM after 48 hrs by MTT assay; format: functional, cell-based
Summary of the method: (§1)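 Cells grown in DMEM with 10% FBS, 37 °C, 5% CO2; 1 × 10^4 cells per well plated and left 24 h, then exposed to a range of compound concentrations or vehicle (1% EtOH) for 48 h. Viability read by MTT.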

MDA-MB-231 [2] = assay: Cytotoxicity against human MDA-MB-231 cells assessed as change in cell viability at 10 uM after 48 hrs by MTT assay; format: functional, cell-based; summary of the method: as §1
Histone deacetylase 1 = Histone deacetylase 1 (Homo sapiens, UniProt Q13547); assay: Inhibition of recombinant full length C-terminal His/FLAG-tagged human HDAC1 expressed in baculovirus infected Sf9 insect cells using BPS HDAC substrate 3 at 10 uM after 30 mins by fluorescence assay relative to control
Sequence of Histone deacetylase 1 (Q13547 whole entry): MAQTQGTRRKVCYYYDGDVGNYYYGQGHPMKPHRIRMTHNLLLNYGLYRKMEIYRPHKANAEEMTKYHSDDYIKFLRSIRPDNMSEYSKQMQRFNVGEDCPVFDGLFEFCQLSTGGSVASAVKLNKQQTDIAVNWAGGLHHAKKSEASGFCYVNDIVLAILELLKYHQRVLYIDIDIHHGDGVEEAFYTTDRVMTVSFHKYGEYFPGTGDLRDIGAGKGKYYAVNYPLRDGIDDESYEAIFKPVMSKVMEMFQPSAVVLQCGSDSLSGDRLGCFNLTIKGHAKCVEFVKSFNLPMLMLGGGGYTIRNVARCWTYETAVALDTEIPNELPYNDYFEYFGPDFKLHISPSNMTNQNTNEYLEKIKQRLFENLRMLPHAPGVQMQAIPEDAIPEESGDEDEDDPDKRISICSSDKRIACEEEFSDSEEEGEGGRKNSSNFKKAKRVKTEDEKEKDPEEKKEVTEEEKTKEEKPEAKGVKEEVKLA
Summary of the method: (§2)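 Run by a contract lab. Compound incubated with HDAC enzyme, substrate, bovine serum albumin and HDAC buffer in duplicate for 30 min at 37 °C. Quenched with HDAC developer, 15 min at room temperature, fluorescence read at ex 360/em 460 nm. Activity taken as (F−Fb)/(Ft−Fb) against blank and solvent control wells; IC50 from curve fitting.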

Histone deacetylase 2 = Histone deacetylase 2 (Homo sapiens, UniProt Q92769); assay: Inhibition of full length C-terminal FLAG-tagged human HDAC2 expressed in baculovirus infected Sf9 insect cells using BPS HDAC substrate 3 at 10 uM after 30 mins by fluorescence assay relative to control; summary of the method: as §2
Sequence of Histone deacetylase 2 (Q92769 whole entry, the tested form may be a part): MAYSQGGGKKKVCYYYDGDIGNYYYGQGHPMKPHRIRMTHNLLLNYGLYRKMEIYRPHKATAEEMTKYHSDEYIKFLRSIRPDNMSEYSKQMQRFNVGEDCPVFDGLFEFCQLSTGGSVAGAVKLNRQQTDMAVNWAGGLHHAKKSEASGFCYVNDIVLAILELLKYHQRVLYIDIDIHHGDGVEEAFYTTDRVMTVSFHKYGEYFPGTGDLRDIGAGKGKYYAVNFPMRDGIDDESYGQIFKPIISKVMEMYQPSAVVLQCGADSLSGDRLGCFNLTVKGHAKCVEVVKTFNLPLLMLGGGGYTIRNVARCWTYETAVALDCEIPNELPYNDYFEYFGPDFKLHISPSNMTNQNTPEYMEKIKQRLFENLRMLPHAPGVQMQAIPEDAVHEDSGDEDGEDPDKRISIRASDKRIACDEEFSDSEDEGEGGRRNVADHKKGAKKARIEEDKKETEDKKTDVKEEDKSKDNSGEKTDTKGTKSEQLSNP

[3] = target: Histone deacetylase 3/Nuclear receptor corepressor 2 (HDAC3/NCoR2) (Homo sapiens, UniProt O15379); assay: Inhibition of full length human C-terminal His-tagged HDAC3/N-terminal GST-tagged NCOR2 (395 to 489 residues) expressed in baculovirus infected Sf9 insect cells using BPS HDAC substrate 3 after 30 mins by fluorescence assay
Sequence of Histone deacetylase 3/Nuclear receptor corepressor 2 (HDAC3/NCoR2) (O15379 whole entry, the tested form may be a part): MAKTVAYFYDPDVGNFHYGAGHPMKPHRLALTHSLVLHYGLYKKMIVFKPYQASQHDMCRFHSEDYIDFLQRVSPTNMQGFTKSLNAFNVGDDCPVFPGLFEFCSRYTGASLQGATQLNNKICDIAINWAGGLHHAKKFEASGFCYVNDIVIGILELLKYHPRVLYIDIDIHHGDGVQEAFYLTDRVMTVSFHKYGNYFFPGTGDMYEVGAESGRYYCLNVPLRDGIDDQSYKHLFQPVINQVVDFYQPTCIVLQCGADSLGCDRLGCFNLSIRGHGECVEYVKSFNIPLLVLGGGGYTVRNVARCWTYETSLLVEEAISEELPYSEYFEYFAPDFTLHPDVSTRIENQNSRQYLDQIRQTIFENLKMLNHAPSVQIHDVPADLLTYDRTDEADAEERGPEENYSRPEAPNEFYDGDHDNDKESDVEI
Sequence of Histone deacetylase 3/Nuclear receptor corepressor 2 (HDAC3/NCoR2) (Q9Y618 whole entry, further chain, the tested form may be a part): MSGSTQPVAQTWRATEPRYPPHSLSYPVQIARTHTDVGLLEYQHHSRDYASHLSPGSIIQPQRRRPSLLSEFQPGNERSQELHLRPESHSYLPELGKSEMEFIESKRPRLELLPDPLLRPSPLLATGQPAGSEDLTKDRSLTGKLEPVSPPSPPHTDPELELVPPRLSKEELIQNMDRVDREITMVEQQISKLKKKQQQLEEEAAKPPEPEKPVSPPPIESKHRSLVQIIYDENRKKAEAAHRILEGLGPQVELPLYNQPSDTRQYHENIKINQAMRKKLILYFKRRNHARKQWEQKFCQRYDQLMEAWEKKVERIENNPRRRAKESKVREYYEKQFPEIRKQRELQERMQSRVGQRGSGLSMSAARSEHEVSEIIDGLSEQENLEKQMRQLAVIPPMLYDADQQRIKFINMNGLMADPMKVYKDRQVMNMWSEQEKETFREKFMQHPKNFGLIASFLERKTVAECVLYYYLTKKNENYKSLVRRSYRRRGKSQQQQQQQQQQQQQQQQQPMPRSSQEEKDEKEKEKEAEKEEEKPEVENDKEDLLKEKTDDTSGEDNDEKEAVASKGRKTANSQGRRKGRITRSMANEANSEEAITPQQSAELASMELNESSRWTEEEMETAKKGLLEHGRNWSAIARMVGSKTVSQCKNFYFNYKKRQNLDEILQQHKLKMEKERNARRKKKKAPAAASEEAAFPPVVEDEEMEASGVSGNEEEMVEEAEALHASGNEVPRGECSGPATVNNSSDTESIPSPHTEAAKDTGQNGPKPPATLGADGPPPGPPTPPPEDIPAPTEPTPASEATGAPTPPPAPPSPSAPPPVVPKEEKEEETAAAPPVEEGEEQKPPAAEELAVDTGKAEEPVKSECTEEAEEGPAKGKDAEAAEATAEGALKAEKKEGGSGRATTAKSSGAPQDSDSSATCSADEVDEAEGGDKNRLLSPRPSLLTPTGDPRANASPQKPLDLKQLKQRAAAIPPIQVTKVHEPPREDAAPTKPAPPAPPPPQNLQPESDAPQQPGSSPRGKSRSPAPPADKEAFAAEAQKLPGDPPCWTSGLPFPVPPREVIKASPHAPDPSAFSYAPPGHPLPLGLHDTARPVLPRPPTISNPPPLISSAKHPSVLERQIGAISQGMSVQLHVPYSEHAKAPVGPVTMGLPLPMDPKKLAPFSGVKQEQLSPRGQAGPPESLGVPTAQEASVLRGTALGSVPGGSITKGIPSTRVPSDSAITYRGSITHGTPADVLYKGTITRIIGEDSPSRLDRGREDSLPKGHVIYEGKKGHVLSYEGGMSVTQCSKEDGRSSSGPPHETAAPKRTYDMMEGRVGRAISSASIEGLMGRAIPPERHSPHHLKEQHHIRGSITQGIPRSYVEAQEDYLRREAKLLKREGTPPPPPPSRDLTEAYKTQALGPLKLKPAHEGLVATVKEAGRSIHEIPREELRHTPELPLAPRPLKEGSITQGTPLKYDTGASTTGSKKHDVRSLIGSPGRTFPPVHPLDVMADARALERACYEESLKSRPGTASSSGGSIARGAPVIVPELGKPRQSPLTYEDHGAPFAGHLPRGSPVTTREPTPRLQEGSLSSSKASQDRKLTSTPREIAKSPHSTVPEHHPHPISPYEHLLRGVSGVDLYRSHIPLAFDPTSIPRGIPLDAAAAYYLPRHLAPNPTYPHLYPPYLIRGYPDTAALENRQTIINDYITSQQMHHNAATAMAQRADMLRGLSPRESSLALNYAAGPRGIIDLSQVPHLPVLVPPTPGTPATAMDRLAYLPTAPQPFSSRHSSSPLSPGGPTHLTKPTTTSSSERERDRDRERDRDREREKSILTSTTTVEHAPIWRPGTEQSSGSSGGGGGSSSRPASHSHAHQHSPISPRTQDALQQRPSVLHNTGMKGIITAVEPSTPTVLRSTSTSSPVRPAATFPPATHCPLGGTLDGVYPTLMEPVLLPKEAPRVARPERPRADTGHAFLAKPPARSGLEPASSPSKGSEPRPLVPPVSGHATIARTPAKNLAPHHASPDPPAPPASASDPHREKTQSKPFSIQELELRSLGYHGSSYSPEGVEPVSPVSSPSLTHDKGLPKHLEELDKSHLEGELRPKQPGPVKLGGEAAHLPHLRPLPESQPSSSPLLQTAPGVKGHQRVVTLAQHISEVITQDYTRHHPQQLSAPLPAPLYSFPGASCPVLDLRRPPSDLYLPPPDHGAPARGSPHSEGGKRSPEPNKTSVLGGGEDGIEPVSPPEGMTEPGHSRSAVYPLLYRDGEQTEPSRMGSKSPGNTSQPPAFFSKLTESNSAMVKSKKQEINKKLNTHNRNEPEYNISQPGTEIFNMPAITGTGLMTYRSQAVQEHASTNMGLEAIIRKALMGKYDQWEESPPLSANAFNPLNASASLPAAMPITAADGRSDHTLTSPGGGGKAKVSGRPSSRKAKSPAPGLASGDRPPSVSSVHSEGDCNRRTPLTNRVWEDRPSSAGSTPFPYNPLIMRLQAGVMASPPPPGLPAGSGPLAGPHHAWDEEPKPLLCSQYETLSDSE
Summary of the method: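 Run by a contract lab. Compound incubated with HDAC enzyme, substrate, bovine serum albumin and HDAC buffer in duplicate for 30 min at 37 °C. Activity taken as (F−Fb)/(Ft−Fb) against blank and solvent control wells; IC50 from curve fitting.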

[4] = target: Histone deacetylase 5 (Homo sapiens) (UniProt Q9UQL6); assay: Inhibition of full length N-terminal GST-tagged human HDAC5 expressed in baculovirus infected Sf9 insect cells using BPS HDAC class 2a substrate at 10 uM after 30 mins by fluorescence assay relative to control; summary of the method: as §2
Sequence of Histone deacetylase 5 (Homo sapiens) (Q9UQL6 whole entry): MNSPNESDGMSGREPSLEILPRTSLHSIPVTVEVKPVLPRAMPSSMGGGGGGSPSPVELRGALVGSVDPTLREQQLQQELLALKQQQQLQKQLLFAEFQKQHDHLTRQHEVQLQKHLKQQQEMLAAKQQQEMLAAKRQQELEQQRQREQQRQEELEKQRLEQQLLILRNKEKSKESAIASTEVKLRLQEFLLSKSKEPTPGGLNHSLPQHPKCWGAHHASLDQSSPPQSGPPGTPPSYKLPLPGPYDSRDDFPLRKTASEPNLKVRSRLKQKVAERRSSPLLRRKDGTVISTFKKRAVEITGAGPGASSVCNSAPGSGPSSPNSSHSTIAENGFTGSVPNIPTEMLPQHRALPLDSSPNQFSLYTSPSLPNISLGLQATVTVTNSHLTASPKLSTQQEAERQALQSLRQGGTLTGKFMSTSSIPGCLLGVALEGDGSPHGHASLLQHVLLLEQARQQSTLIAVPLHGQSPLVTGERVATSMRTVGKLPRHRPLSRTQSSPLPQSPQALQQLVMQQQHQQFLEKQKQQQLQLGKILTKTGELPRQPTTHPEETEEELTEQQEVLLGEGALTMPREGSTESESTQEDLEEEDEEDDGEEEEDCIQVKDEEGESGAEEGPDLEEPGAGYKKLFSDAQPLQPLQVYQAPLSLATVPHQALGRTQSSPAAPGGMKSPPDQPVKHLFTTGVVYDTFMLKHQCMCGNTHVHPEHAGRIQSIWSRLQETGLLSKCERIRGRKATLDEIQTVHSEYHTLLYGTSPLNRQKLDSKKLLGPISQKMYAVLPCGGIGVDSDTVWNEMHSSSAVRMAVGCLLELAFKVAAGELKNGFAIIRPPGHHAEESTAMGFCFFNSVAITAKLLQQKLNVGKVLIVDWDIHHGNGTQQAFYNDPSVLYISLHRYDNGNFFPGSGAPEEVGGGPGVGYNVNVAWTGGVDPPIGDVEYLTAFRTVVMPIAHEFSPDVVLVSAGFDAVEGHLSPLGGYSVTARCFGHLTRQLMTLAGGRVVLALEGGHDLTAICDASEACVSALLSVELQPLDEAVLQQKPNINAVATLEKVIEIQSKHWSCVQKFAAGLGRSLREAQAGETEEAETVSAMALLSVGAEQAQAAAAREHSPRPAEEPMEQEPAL

[5] = target: T1, Protein deacetylase HDAC6 (Homo sapiens) (UniProt Q9UBN7); assay: Inhibition of full length N-terminal GST-tagged human HDAC6 expressed in baculovirus infected Sf9 insect cells using HDAC substrate 3 after at 10 uM 30 mins by fluorescence assay relative to control; summary of the method: as §2
T1 sequence (whole entry): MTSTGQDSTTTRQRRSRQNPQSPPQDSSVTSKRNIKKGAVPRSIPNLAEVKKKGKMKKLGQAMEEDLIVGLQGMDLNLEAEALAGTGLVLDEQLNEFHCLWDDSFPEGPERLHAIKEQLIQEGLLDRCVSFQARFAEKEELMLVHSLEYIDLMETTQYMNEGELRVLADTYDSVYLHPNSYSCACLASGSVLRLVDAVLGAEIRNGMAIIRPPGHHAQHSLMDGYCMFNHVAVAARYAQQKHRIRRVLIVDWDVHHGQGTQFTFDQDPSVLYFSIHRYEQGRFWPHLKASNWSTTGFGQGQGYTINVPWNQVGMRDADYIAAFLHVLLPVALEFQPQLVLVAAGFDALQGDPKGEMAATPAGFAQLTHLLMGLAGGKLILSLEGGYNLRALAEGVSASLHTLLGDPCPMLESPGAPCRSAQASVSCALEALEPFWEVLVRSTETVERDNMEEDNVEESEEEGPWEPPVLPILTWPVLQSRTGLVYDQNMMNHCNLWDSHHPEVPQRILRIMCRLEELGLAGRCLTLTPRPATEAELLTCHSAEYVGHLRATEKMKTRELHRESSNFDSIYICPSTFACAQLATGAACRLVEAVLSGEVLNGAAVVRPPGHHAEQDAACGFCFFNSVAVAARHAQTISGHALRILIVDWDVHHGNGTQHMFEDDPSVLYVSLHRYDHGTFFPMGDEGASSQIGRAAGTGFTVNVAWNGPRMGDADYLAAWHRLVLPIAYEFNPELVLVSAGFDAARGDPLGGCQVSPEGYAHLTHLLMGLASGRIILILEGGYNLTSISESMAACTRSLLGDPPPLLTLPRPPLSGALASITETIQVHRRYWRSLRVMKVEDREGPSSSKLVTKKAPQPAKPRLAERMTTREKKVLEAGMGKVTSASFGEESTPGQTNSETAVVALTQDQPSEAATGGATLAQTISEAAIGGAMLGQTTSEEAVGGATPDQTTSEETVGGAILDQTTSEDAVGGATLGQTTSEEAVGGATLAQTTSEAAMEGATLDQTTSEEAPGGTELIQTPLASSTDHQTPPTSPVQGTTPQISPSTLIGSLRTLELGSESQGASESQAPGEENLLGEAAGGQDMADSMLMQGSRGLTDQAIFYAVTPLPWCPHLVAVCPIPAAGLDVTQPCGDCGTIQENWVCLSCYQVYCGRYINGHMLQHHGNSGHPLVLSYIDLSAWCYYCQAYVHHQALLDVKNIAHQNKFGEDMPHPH

[6] = target: T2, Histone deacetylase 8 (Homo sapiens) (UniProt Q9BY41); assay: Inhibition of full length C-terminal His-tagged human HDAC8 expressed in baculovirus infected Sf9 insect cells using BPS HDAC class 2a substrate at 10 uM after 30 mins by fluorescence assay relative to control; summary of the method: as §2
T2 sequence (whole entry): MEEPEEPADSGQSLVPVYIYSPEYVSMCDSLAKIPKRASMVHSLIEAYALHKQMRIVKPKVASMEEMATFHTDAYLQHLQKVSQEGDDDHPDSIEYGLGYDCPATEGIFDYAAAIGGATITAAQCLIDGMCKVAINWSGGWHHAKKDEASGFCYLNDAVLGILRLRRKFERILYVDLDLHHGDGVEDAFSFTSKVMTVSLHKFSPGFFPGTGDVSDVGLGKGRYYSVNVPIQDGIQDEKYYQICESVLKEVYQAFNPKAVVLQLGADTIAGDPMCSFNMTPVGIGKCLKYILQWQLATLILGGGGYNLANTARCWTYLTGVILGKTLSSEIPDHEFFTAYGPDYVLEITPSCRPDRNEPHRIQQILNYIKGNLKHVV

[7] = target: T3, Polyamine deacetylase HDAC10 (Homo sapiens) (UniProt Q969S8); assay: Inhibition of N-terminal GST-tagged/C-terminal His-tagged human HDAC10 (1 to 481 residues) expressed in baculovirus infected Sf9 insect cells using BPS HDAC substrate 3 at 10 uM after 30 mins by fluorescence assay relative to control; summary of the method: as §2
T3 sequence (whole entry): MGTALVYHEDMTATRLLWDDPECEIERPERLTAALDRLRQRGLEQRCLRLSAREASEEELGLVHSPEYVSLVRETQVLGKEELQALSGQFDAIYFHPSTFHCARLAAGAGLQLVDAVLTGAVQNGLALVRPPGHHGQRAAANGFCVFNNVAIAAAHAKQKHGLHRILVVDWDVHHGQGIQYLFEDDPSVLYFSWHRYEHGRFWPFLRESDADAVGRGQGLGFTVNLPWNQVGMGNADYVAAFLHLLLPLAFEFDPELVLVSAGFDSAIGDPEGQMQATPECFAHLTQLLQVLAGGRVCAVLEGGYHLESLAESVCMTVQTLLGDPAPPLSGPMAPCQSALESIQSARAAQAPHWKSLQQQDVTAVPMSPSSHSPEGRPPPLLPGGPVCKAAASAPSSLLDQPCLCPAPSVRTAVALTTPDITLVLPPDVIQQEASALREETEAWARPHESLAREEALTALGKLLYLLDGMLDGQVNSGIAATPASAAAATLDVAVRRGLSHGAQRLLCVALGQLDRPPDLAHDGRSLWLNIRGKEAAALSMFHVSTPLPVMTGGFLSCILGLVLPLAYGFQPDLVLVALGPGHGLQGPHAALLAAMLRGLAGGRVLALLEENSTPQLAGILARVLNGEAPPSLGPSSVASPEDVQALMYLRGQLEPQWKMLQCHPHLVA

[8] = target: Histone deacetylase 3/Nuclear receptor corepressor 2 (HDAC3/NCoR2) (Homo sapiens) (UniProt O15379+Q9Y618); assay: Inhibition of full length human C-terminal His-tagged HDAC3/N-terminal GST-tagged NCOR2 (395 to 489 residues) expressed in baculovirus infected Sf9 insect cells using BPS HDAC substrate 3 at 10 uM after 30 mins by fluorescence assay relative to control; summary of the method: as §2
[9] = target: Histone deacetylase 5 (Homo sapiens) (UniProt Q9UQL6); assay: Inhibition of full length N-terminal GST-tagged human HDAC5 expressed in baculovirus infected Sf9 insect cells using BPS HDAC class 2a substrate at 1 uM after 30 mins by fluorescence assay relative to control
Summary of the method: (§3)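 Run by a contract lab. Compound incubated with HDAC enzyme, HDAC substrate, BSA and HDAC buffer, in duplicate, at 37 °C for 30 min. Quenched with HDAC developer, then 15 min at room temperature. Fluorescence read at ex 360/em 460 nm. Percent activity = (F−Fb)/(Ft−Fb), using blank and solvent-control wells. IC50 from curve fitting.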

[10] = target: T4, Polyamine deacetylase HDAC10 (Homo sapiens, UniProt Q969S8); assay: Inhibition of N-terminal GST-tagged/C-terminal His-tagged human HDAC10 (1 to 481 residues) expressed in baculovirus infected Sf9 insect cells using BPS HDAC substrate 3 after 30 mins by fluorescence assay; summary of the method: as §3
T4 sequence (Q969S8 whole entry): T3 sequence (whole entry)

HCT-116 [11] = assay: Cytotoxicity against human HCT116 cells assessed as reduction in cell viability after 48 hrs by MTT assay; format: functional, cell-based; conditions: HCT-116, 48 h; summary of the method: as §1
MDA-MB-231 [12] = assay: Cytotoxicity against human MDA-MB-231 cells assessed as reduction in cell viability after 48 hrs by MTT assay; format: functional, cell-based; conditions: MDA-MB-231, 48 h; summary of the method: as §1
Homo sapiens [13] = species: Homo sapiens; assay: Inhibition of class 1 HDAC in human HCT116 cells assessed as hyperacetylation of histone H3 (Lys9/14) measured at 8 hrs post treatment by immunoblot analysis; format: cell-based
Summary of the method: (§4)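 Cells in DMEM/10% FBS; 4 × 10^5 cells seeded in 60-mm dishes overnight, then treated for 8 h with 0–10 μM (final) compound or vehicle (1% EtOH). Whole-cell lysates loaded at equal protein (BCA), run on SDS-PAGE, blotted to PVDF and probed with anti-acetyl histone H3 (Lys9/14); β-actin also probed. Chemiluminescent detection.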

Homo sapiens [14] = species: Homo sapiens; assay: Inhibition of class 1 HDAC in human MDA-MB-231 cells assessed as hyperacetylation of histone H3 (Lys9/14) measured at 8 hrs post treatment by immunoblot analysis; format: cell-based; summary of the method: as §4

| SMILES | Activity (HCT-116 [1]) | Activity (MDA-MB-231 [2]) | inhibition (Histone deacetylase 1) [%] | inhibition (Histone deacetylase 2) [%] | IC50 [3] [nM] | inhibition [4] [%] | inhibition [5] [%] | inhibition [6] [%] | inhibition [7] [%] | inhibition [8] [%] | inhibition [9] [%] | IC50 [10] [nM] | IC50 (HCT-116 [11]) [nM] | IC50 (MDA-MB-231 [12]) [nM] | inhibition (Homo sapiens [13]) | inhibition (Homo sapiens [14]) |
| --- | --- | --- | --- | --- | --- | --- | --- | --- | --- | --- | --- | --- | --- | --- | --- | --- |
| CCC(=O)CC/C=C/[C@@H]1CC(=O)NCc2nc(cs2)C2=N[C@@](C)(CS2)C(=O)N[C@@H](C(C)C)C(=O)O1 | inactive | inactive | 30 | 24 | 8000 | < 15 | < 15 | < 15 | 49 |  |  |  |  |  |  |  |
| CC(=O)CC(=O)NC/C=C/[C@@H]1CC(=O)NCc2nc(cs2)C2=N[C@@](C)(CS2)C(=O)N[C@@H](C(C)C)C(=O)O1 | inactive | inactive | < 15 | < 15 |  | < 15 | 22 | < 15 | < 15 | < 15 |  |  |  |  |  |  |
| CC(C)[C@@H]1NC(=O)[C@]2(C)CSC(=N2)c2csc(n2)CNC(=O)C[C@@H](/C=C/CCN)OC1=O | inactive | inactive | < 15 | < 15 |  | < 15 | < 15 | < 15 | < 15 | < 15 |  |  |  |  |  |  |
| CC(C)[C@@H]1NC(=O)[C@]2(C)CSC(=N2)c2csc(n2)CNC(=O)C[C@@H](/C=C/CCS)OC1=O |  |  |  |  |  |  |  |  |  |  | < 15 | 0.5 |  |  |  |  |
| CCCCCCCC(=O)SCC/C=C/[C@@H]1CC(=O)NCc2nc(cs2)C2=N[C@@](C)(CS2)C(=O)N[C@@H](C(C)C)C(=O)O1 [LARGAZOLE] |  |  |  |  |  |  |  |  |  |  |  |  | 20 | 1.6 | Dose-dependent effect | Dose-dependent effect |
| CCC/C=C/[C@@H]1CC(=O)NCc2nc(cs2)C2=N[C@@](C)(CS2)C(=O)N[C@@H](C(C)C)C(=O)O1 | inactive | inactive | < 15 | < 15 |  | < 15 | < 15 | 24 | < 15 | < 15 |  |  |  |  |  |  |
| CC(C)[C@@H]1NC(=O)[C@]2(C)CSC(=N2)c2csc(n2)CNC(=O)C[C@@H](/C=C/CCC(=O)O)OC1=O | inactive | inactive | < 15 | < 15 |  | < 15 | 17 | 20 | 19 | < 15 |  |  |  |  |  |  |
